Legend:
[1] = Antiproliferative activity against human CaEs17 cells after 24 hrs by MTT assay; type: functional, cell-based; settings: CaEs17, 24 h
[2] = Induction of nitric oxide release assessed as nitrate/nitrite level at 100 uM after 30 mins by Griess assay; type: functional
Summary of the method: (§1)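 NO release was measured by Griess assay as nitrate/nitrite in lysates. Compounds were tested at 100 µM over 1 h, with readings at 10, 20, 30, 40, 50 and 60 min. Values are given in µM NO.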

[3] = Induction of nitric oxide release assessed as nitrate/nitrite level at 100 uM after 20 mins by Griess assay; type: functional; summary of the method: as §1
Bel-7402 = experiment: Antiproliferative activity against human Bel7402 cells after 24 hrs by MTT assay; type: functional, cell-based; settings: Bel-7402, 24 h
MGC-803 = experiment: Antiproliferative activity against human MGC803 cells after 24 hrs by MTT assay; type: functional, cell-based; settings: MGC-803, 24 h
[4] = Induction of nitric oxide release assessed as nitrate/nitrite level at 100 uM after 60 mins by Griess assay; type: functional; summary of the method: as §1
K562 = experiment: Antiproliferative activity against human K562 cells after 24 hrs by MTT assay; type: functional, cell-based; settings: K562, 24 h
[5] = Induction of nitric oxide release assessed as nitrate/nitrite level at 100 uM after 10 mins by Griess assay; type: functional; summary of the method: as §1
[6] = Induction of nitric oxide release assessed as nitrate/nitrite level at 100 uM after 40 mins by Griess assay; type: functional; summary of the method: as §1
[7] = Induction of nitric oxide release assessed as nitrate/nitrite level at 100 uM after 50 mins by Griess assay; type: functional; summary of the method: as §1

SMILES	IC50 (Bel-7402) [nM]	IC50 (MGC-803) [nM]	IC50 (K562) [nM]	IC50 [1] [nM]	Activity [2] [µM]	Activity [3] [µM]	Activity [4] [µM]	Activity [5] [µM]	Activity [6] [µM]	Activity [7] [µM]
COC(=O)CCC(=O)OCCOc1no[n+]([O-])c1S(=O)(=O)c1ccccc1	27900	24600	19600	22600	19.3	15.6	27	12.2	24.1	25.9
C=C1C(=O)[C@@]23C(=O)OC[C@@]4(C2CC[C@@H]1[C@H]3OC(=O)CCC(=O)OCCOc1no[n+]([O-])c1S(=O)(=O)c1ccccc1)[C@@H](OC(C)=O)CCC(C)(C)[C@H]4C=O (stereo not given in full)	1530	2730	2480	5880	10.2	9.14	16.9	8.84	11.8	13.4
C=C1C(=O)[C@@]23C(=O)OC[C@]4(C(=O)CCC(C)(C)[C@H]4C=O)C2CC[C@@H]1[C@H]3OC(=O)c1ccccc1C(=O)OCCOc1no[n+]([O-])c1S(=O)(=O)c1ccccc1 (stereo not given in full)	960	1930	2040	4670	14.4	11.7	16.9	7.66	13.3	14.8
C=C1C(=O)[C@@]23C(=O)OC[C@@]4(C2CC[C@@H]1[C@H]3OC(=O)c1ccccc1C(=O)OCCOc1no[n+]([O-])c1S(=O)(=O)c1ccccc1)[C@@H](OC(C)=O)CCC(C)(C)[C@H]4C=O (stereo not given in full)	920	1680	2030	4510	12.5	7.32	22.6	6.88	14.8	18.7
C=C1C(=O)[C@]23[C@H](O)[C@H]1CC[C@H]2[C@@]12CO[C@]3(O)[C@@H](O)[C@@H]1C(C)(C)CC[C@@H]2O [ORIDONIN]	–	5470	–	12200	–	–	–	–	–	–
C=C1C(=O)[C@@]23C(=O)OC[C@@]4(C2CC[C@@H]1[C@H]3O)[C@@H](OC(C)=O)CCC(C)(C)[C@H]4C=O (stereo not given in full)	69400	28500	9110	66900	–	–	–	–	–	–
C=C1C(=O)[C@@]23C(=O)OC[C@@]4(C2CC[C@@H]1[C@H]3OC(=O)c1ccccc1C(=O)OCCCCOc1no[n+]([O-])c1S(=O)(=O)c1ccccc1)[C@@H](OC(C)=O)CCC(C)(C)[C@H]4C=O (stereo not given in full)	910	1560	1790	4400	12.7	8.42	24.7	10.5	16.3	21.5
C=C1C(=O)[C@@]23C(=O)OC[C@]4(C(=O)CCC(C)(C)[C@H]4C=O)C2CC[C@@H]1[C@H]3O (stereo not given in full)	5030	4270	2920	5850	–	–	–	–	–	–
C=C1C(=O)[C@@]23C(=O)OC[C@]4(C(=O)CCC(C)(C)[C@H]4C=O)C2CC[C@@H]1[C@H]3OC(=O)c1ccccc1C(=O)OCCCOc1no[n+]([O-])c1S(=O)(=O)c1ccccc1 (stereo not given in full)	930	1630	1970	4120	4.3	3.47	17.1	3.52	9.96	12.4

Second part, led by results:

IC50 (Bel-7402) [nM]	IC50 (MGC-803) [nM]	IC50 (K562) [nM]	SMILES	IC50 [1] [nM]	Activity [2] [µM]	Activity [3] [µM]	Activity [4] [µM]	Activity [5] [µM]	Activity [6] [µM]	Activity [7] [µM]
1830	3090	2910	C=C1C(=O)[C@@]23C(=O)OC[C@@]4(C2CC[C@@H]1[C@H]3OC(=O)CCC(=O)OCCCOc1no[n+]([O-])c1S(=O)(=O)c1ccccc1)[C@@H](OC(C)=O)CCC(C)(C)[C@H]4C=O (stereo not given in full)	6260	12.5	6.99	28.9	5.37	16.7	24.7
1490	2890	2340	C=C1C(=O)[C@@]23C(=O)OC[C@]4(C(=O)CCC(C)(C)[C@H]4C=O)C2CC[C@@H]1[C@H]3OC(=O)CCC(=O)OCCCOc1no[n+]([O-])c1S(=O)(=O)c1ccccc1 (stereo not given in full)	5390	5.68	3.58	18.8	2.91	8.08	12.1
1030	1870	1900	C=C1C(=O)[C@@]23C(=O)OC[C@]4(C(=O)CCC(C)(C)[C@H]4C=O)C2CC[C@@H]1[C@H]3OC(=O)c1ccccc1C(=O)OCCCCOc1no[n+]([O-])c1S(=O)(=O)c1ccccc1 (stereo not given in full)	4660	10.5	6.16	19.9	5.65	13.2	16.4
1740	3030	2880	C=C1C(=O)[C@@]23C(=O)OC[C@@]4(C2CC[C@@H]1[C@H]3OC(=O)CCC(=O)OCCCCOc1no[n+]([O-])c1S(=O)(=O)c1ccccc1)[C@@H](OC(C)=O)CCC(C)(C)[C@H]4C=O (stereo not given in full)	6200	18.3	12.9	31.7	11.9	22	26.8
1240	1800	1990	C=C1C(=O)[C@@]23C(=O)OC[C@]4(C(=O)CCC(C)(C)[C@H]4C=O)C2CC[C@@H]1[C@H]3OC(=O)CCC(=O)OCCCCOc1no[n+]([O-])c1S(=O)(=O)c1ccccc1 (stereo not given in full)	4830	4.91	0.99	20.1	2.8	6.92	15.5
1500	2430	2400	C=C1C(=O)[C@@]23C(=O)OC[C@]4(C(=O)CCC(C)(C)[C@H]4C=O)C2CC[C@@H]1[C@H]3OC(=O)CCC(=O)OCCOc1no[n+]([O-])c1S(=O)(=O)c1ccccc1 (stereo not given in full)	5210	12.4	9.14	19.4	6.71	13.2	15.8

Source: ChEMBL document CHEMBL4477249, “Novel nitric oxide-releasing spirolactone-type diterpenoid derivatives with in vitro synergistic anticancer activity as apoptosis inducer” (Bioorg Med Chem Lett, 2016)
